Consider 13 molecules from ChEMBL document CHEMBL1122774, “Tri- and tetrapeptide analogues of kinins as potential renal vasodilators” (J Med Chem, 1984).

In assay [1] the test system is Canis familiaris. Description: Renal vasodilator activity in anesthetized dogs and percent change in heart rate (HR) was determined at 3 ug/kg min. The format is functional, Canis lupus familiaris. In short, it runs like this:
(§1)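 Primary screen in anesthetized dogs (7-17 kg). Drug infused separately at 3, 30 and 300 µg/(kg min), each infusion lasting 5 min, at about 15-min intervals. Read-outs are renal blood flow, mean arterial blood pressure, heart rate, and RVR (MABP / mean RBF), as percent change. Significance thresholds are defined per number of dogs; n = 1-3 dogs.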

Assay [2] has as its system Canis familiaris. Description: Renal vasodilator activity in anesthetized dogs and percent change in renal vascular resistance (RVR) was determined at 300 ug/kg min. In kind it is functional, Canis lupus familiaris. In short, it runs like this:
as §1

The subject of assay [3] is Canis familiaris. The experiment in a line: Renal vasodilator activity in anesthetized dogs and percent change in heart rate (HR) was determined at 300 ug/kg min. The format is functional, Canis lupus familiaris. The method, boiled down: as §1
For assay [4], the system named is Canis familiaris. The experiment in a line: Renal vasodilator activity in anesthetized dogs and percent change in renal blood flow (RBF) was determined at 300 ug/kg min. In kind it is functional, Canis lupus familiaris, Kidney. In short, it runs like this:
as §1

The subject of assay [5] is Canis familiaris. Description: Renal vasodilator activity in anesthetized dogs and percent change in mean arterial blood pressure (MABP) was determined at 3 ug/kg min. In kind it is functional, Canis lupus familiaris. The method, boiled down:
as §1

Assay [6] relates to Canis familiaris. Description: Renal vasodilator activity in anesthetized dogs and percent change in renal vascular resistance (RVR) was determined at 3 ug/kg min. The format is functional, Canis lupus familiaris. In short, it runs like this:
as §1

Assay [7] relates to Canis familiaris. Description: Renal vasodilator activity in anesthetized dogs and percent change in mean arterial blood pressure (MABP) was determined at 30 ug/kg min. In kind it is functional, Canis lupus familiaris. The method, boiled down: as §1
Assay [8] deals with Canis familiaris. The experiment in a line: Renal vasodilator activity in anesthetized dogs and percent change in renal blood flow (RBF) was determined at 30 ug/kg min. In kind it is functional, Canis lupus familiaris, Kidney. In short, it runs like this:
as §1

Assay [9] deals with Canis familiaris. The experiment in a line: Renal vasodilator activity in anesthetized dogs and percent change in heart rate (HR) was determined at 30 ug/kg min. The format is functional, Canis lupus familiaris. In short, it runs like this:
as §1

Assay [10] has as its system Canis familiaris. Description: Renal vasodilator activity in anesthetized dogs and percent change in mean arterial blood pressure (MABP) was determined at 300 ug/kg min. In kind it is functional, Canis lupus familiaris. The method, boiled down:
as §1

The test system of assay [11] is Canis familiaris. Description: Renal vasodilator activity in anesthetized dogs and percent change in renal blood flow (RBF) was determined at 3 ug/kg min. The format is functional, Canis lupus familiaris, Kidney. In short, it runs like this:
as §1

Assay [12] relates to Canis familiaris. The experiment in a line: Renal vasodilator activity in anesthetized dogs and percent change in renal vascular resistance (RVR) was determined at 30 ug/kg min. In kind it is functional, Canis lupus familiaris. In short, it runs like this: as §1
For assay [13], the system named is Canis familiaris. Description: In vivo percent change in canine renal vascular resistance (RVR) at 3 ug/Kg/min. The format is functional, Canis lupus familiaris. In short, it runs like this:
as §1

Assay [14] concerns Canis familiaris. The experiment in a line: In vivo percent change in canine renal vascular resistance (RVR) at 300 ug/Kg/min. In kind it is functional, Canis lupus familiaris. The method, boiled down: as §1
The subject of assay [15] is Canis familiaris. Description: In vivo percent change in canine renal blood flow (RBF) at 300 ug/Kg/min. In kind it is functional, Canis lupus familiaris, Kidney. The method, boiled down: as §1
Assay [16] relates to Canis familiaris. The experiment in a line: In vivo percent change in renal blood flow at 30 ug/Kg/min. In kind it is functional, Canis lupus familiaris, Kidney. In short, it runs like this: as §1
For assay [17], the system named is Canis familiaris. Description: In vivo percent change in canine heart rate at 30 ug/Kg/min. The format is functional, Canis lupus familiaris. The method, boiled down:
as §1

In assay [18] the test system is Canis familiaris. Description: In vivo percent change in canine renal blood flow (RBF) at 3 ug/Kg/min. In kind it is functional, Canis lupus familiaris, Kidney. In short, it runs like this: as §1
Assay [19] concerns Canis familiaris. Description: Renal vasodilator activity in anesthetized dogs and percent change in renal vascular resistance (RVR) was determined at 30 ug/Kg/min. In kind it is functional, Canis lupus familiaris. In short, it runs like this:
as §1

Assay [20] deals with Canis familiaris. The experiment in a line: In vivo percent change in canine mean arterial blood pressure (MABP) at 3 ug/Kg/min. In kind it is functional, Canis lupus familiaris. The method, boiled down:
as §1

The subject of assay [21] is Canis familiaris. Description: In vivo percent change in canine heart rate at 3 ug/Kg/min. The format is functional, Canis lupus familiaris. In short, it runs like this: as §1
Assay [22] deals with Canis familiaris. Description: In vivo percent change in canine heart rate at 300 ug/Kg/min. The format is functional, Canis lupus familiaris. In short, it runs like this: as §1
Assay [23] relates to Canis familiaris. Description: In vivo percent change in canine mean arterial blood pressure (MABP) at 300 ug/Kg/min. The format is functional, Canis lupus familiaris. In short, it runs like this: as §1
For assay [24], the system named is Canis familiaris. The experiment in a line: In vivo percent change in canine mean arterial blood pressure (MABP) at 30 ug/Kg/min. The format is functional, Canis lupus familiaris. In short, it runs like this:
as §1

Molecules are shown by their SMILES. Square brackets hold non-standard residues; d marks the D form. Peptide text beside a SMILES is read from it. * marks the point of attachment. ξ: configuration not given here. Hydrocinnamoyl = O=C(CCc1ccccc1)*; ξαMeF = CC(N)(Cc1ccccc1)C(=O)O; PhAc = O=C(Cc1ccccc1)*; Bz = O=C(c1ccccc1)*

Consider `CC(Cc1ccccc1)(NC(=O)[C@@H]1CCCN1)C(=O)N[C@@H](CCCN=C(N)N)C(=O)O` (stereo partly specified) (H-Pro-[ξαMeF]-Arg-OH), for which the Change in assay [1] is -0.7%; in assay [2] it was -5.3%; in assay [3], 0%; in assay [4], 7.3%; in [5] it was 1%; in assay [6], 0.3%. The Change is given as -0.3% in assay [7]; 9.3% in assay [8]; 0% in assay [9]; -0.7% in [10]; 1.3% in [11]; -7.3% in [12].

With `CC(Cc1ccccc1)(NC(=O)[C@@H]1CCCN1C(=O)CCc1ccccc1)C(=O)N[C@@H](CCCN=C(N)N)C(=O)O` (stereo partly specified) (Hydrocinnamoyl-Pro-[ξαMeF]-Arg-OH), the Change is 8% in assay [1]; 0% in assay [2]; -1% in [3]; 1% in assay [4]; -2% in [5]; -7% in [6]. In addition, the Change in [7] is listed as -3%; in [8], 2%; in assay [9] it was 1%; in assay [10], 1%; in assay [11] it was 5%; in [12] it was -5%.

In the case of `CC(Cc1ccccc1)(NC(=O)[C@@H]1CCCN1C(=O)CCCc1ccc(O)cc1)C(=O)NCCCCCC(=O)O` (stereo partly specified), the Change in [13] is recorded as -1%; in assay [14], -4%; in [15], 5%; in [16], -4%; in assay [17], -2%; in assay [18], 1%. In addition, the Change in [19] is on record as 5%; in assay [20], 0%; in assay [21] it was -4%; in [22] it was -6%; in assay [23], 1%; in [24], 2%.

For `N=C(N)NCCC[C@H](NC(=O)[C@H](Cc1ccccc1)NC(=O)[C@@H]1CCCN1)C(=O)O` (H-Pro-Phe-Arg-OH), the Change is -6% in assay [1]; 0% in assay [2]; 6% in assay [3]; -3% in [4]; -1% in assay [5]; -5% in assay [6]. Further, the Change in assay [7] is recorded as 1%; in [8], 3%; in assay [9] it was 3%; in [10] it was -4%; in [11], 4%; in assay [12] it was -2%.

Regarding `CC(Cc1ccccc1)(NC(=O)[C@@H]1CCCN1C(=O)Cc1ccccc1)C(=O)N[C@@H](CCCN=C(N)N)C(=O)O` (stereo partly specified) (PhAc-Pro-[ξαMeF]-Arg-OH), the Change is listed as 9% in assay [1]; 7% in assay [2]; 0% in assay [3]; -2% in assay [4]; 0% in [5]; -4% in assay [6]. In addition, the Change in assay [7] is reported as 0%; in assay [8], 0%; in assay [9], -2%; in assay [10], 5%; in assay [11], 4%; in [12], 0%.

Take `N=C(N)NCCC[C@H](NC(=O)[C@H](Cc1ccccc1)NC(=O)[C@@H]1CCCN1C(=O)c1ccccc1)C(=O)O` (Bz-Pro-Phe-Arg-OH): the Change is 0% in assay [1]; 11% in assay [2]; 0% in assay [3]; -10% in assay [4]; 4% in [5]; 2% in assay [6]. In addition, the Change in assay [7] turned out to be 1%; in [8], 0%; in assay [9] it was 0%; in assay [10], 0%; in [11] it was 3%; in assay [12], 0%.

`CC(Cc1ccccc1)(NC(=O)[C@@H]1CCCN1C(=O)CCCc1ccc(O)cc1)C(=O)N[C@@H](CCCN=C(N)N)C(=O)O` (stereo partly specified): the Change in [1] was 0%; in [2] it was -11%; in assay [3], 0%; in assay [4], 11%; in assay [5] it was -4%; in [6], -12%. Also, the Change in [7] is recorded as 2%; in assay [8], 12%; in assay [9] it was 0%; in assay [10], 0%; in assay [11], 8%; in [12], -9%.

Consider `N=C(N)NCCC[C@H](NC(=O)[C@H](Cc1ccccc1)NC(=O)[C@@H]1CCCN1C(=O)CCCc1ccccc1)C(=O)O`, for which the Change is 2% in assay [1]; 1% in assay [2]; -1.7% in [3]; -1.7% in assay [4]; 1% in assay [5]; -5.7% in [6]. For the same molecule, the Change in [7] is listed as 0.3%; in assay [8], 4%; in assay [9], 1.7%; in assay [10], -0.7%; in [11], 5.3%; in assay [12] it was -3.7%.

Regarding `CC(Cc1ccccc1)(NC(=O)[C@@H]1CCCN1C(=O)CCCc1ccccc1)C(=O)N[C@@H](CCCN=C(N)N)C(=O)O` (stereo partly specified), the Change in assay [1] is reported as -3.6%; in assay [2], 0%; in [3], -1%; in assay [4], 1%; in assay [5], 3%; in assay [6] it was 3%. Also, the Change was 2.8% in assay [7]; 4.6% in [8]; 0% in assay [9]; 1% in assay [10]; 0% in assay [11]; -1.8% in [12].

In the case of `Cl.NCCCNC(=O)[C@@H]1Cc2ccccc2CN1C(=O)CCCc1ccc(O)cc1`, the Change is 1% in [1]; -6% in assay [2]; -1% in assay [3]; 5% in assay [4]; -2% in assay [5]; -6% in [6]. Besides, the Change is on record as -1% in assay [7]; 6% in [8]; -2% in [9]; -2% in assay [10]; 3% in assay [11]; -6% in assay [12].

For `N=C(N)NCCC[C@H](NC(=O)[C@@H](Cc1ccccc1)NC(=O)[C@@H]1CCCN1C(=O)CCCc1ccccc1)C(=O)O`, the Change is -3% in assay [1]; -4% in [2]; -2% in [3]; 4% in assay [4]; 0% in assay [5]; -3% in assay [6]. Moreover, the Change in assay [7] is listed as 1%; in assay [8] it was 2%; in assay [9] it was 0%; in [10] it was 0%; in assay [11], 3%; in [12], -1%.

In the case of `CC(Cc1ccccc1)(NC(=O)[C@@H]1CCCN1)C(=O)N1CCC[C@H]1C(=O)O` (stereo partly specified) (H-Pro-[ξαMeF]-Pro-OH), the Change in assay [1] was 0%; in assay [2], -10%; in assay [3], 0%; in assay [4] it was 8%; in [5], 1%; in [6], 1%. Also, the Change in assay [7] is listed as 0%; in [8], 0%; in assay [9], 0%; in assay [10], -3%; in assay [11], 0%; in assay [12], 0%.

For `CC(Cc1ccccc1)(NC(=O)[C@@H]1CCCN1C(=O)CCCCc1ccccc1)C(=O)N[C@@H](CCCN=C(N)N)C(=O)O` (stereo partly specified), the Change in assay [1] is -1%; in [2], -2%; in assay [3], 6%; in [4] it was 3%; in assay [5], 1%; in assay [6], -2%. The Change in [7] is given as 3%; in [8], 1%; in assay [9], -1%; in [10] it was 1%; in assay [11], 4%; in assay [12], 1%.
